# Screening results: PubChem BioAssay, several laboratories
# Hits are enriched below; roughly 12% of the tested compounds scored in any of these assays.
# RAM inhibit – inhibitors of the yeast RAM network, primary screen, dse1pr::URA3 reporter, 5-FOA selection. AID 868, 2007. inhibition, % at 50 µM. S. cerevisiae dse1pr::URA3 reporter, 5-FOA growth OD615, 2 d; analog-sensitive cbk1-as2 kinase mutant strain. 190,000 compounds, 1.8% hits;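 active = inhibition above a set limit, 3 SD over mean compound inhibition, cut at about 8.4% in these data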;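 also: inhibition rescues growth on 5-FOA so higher OD means more RAM inhibition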
# ABCB1 inh – ABCB1 efflux pump inhibitors, primary screen, cell-based, multiplex, flow cytometry, ABCG2 counter-screen | ATP-dependent translocase ABCB1 (Homo sapiens), P08183 | CCRF-Adr cells, JC-1 efflux | inhibition, % at 6.6 µM | 190,000 compounds, 0.067% hits | AID 1326, 2008; in the data active = inhibition above about 40%;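 also: higher value means more JC-1 retained so stronger ABCB1 efflux block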
# ABCG2 block – ABCG2 efflux pump inhibitors, primary screen, multiplex with ABCB1, IgMXP3 cells, flow cytometry. 190,000 compounds, 0.1% hits. inhibition, % at 6.6 µM. Broad substrate specificity ATP-binding cassette transporter ABCG2 (Homo sapiens), Q9UNQ0. JC-1 efflux;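 active = inhibition above 80%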
# Target sequence (Q9UNQ0 whole entry, looked up): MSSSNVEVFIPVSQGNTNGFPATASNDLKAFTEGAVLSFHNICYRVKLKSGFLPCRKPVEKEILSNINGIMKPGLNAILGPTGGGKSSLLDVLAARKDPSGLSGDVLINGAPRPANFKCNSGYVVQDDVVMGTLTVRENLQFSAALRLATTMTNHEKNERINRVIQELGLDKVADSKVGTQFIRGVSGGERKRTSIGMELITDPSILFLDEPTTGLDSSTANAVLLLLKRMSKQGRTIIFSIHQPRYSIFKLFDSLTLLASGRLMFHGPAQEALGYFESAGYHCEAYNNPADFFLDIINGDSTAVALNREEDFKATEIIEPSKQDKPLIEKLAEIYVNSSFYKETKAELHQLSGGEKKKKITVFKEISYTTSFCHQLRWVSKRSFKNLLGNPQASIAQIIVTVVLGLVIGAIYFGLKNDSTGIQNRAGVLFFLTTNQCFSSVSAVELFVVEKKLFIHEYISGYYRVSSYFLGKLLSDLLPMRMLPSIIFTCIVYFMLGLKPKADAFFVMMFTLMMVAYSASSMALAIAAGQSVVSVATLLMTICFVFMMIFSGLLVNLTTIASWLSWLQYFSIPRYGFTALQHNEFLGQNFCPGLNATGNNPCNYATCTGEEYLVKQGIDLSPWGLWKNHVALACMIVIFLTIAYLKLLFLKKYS
#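 Incubation: cells with compound and JC-1, 10 min at 25 °C, rotating, no wash / Test system: IgMXP3 (ABCG2) plus far-red-tagged CCRF-Adr (ABCB1) cells / Compound dosing: one concentration, 6.6 µM final / Also added: JC-1 fluorescent substrate / Evaluation: efflux inhibition in percent versus controls / Detection: flow cytometry, 530 nm JC-1 signal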
# WT yeast gro inh – growth inhibition of WT strain, primary screen, mitochondrial fusion inhibitor project, WT and mutant strains, chemical genetic. mitochondrial fusion phenotypic screen. inhibition, % at 10 µM. 190,000 compounds, 2.1% hits. AID 1362, 2008; in the data active = inhibition above about 58%; tested in S. cerevisiae
# Lmaj promast – Leishmania major promastigote growth inhibition, primary screen. 200,000 compounds, 9% hits. inhibition, % at 10 µM. Leishmania major promastigotes, resazurin fluorescence viability; in the data active = inhibition above about 50%;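 also: promastigotes grown with compound for 44 hours at 28 °C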
# A number is an active result; . = inactive; / = not tested or not shown.
SMILES,RAM inhibit,ABCB1 inh,ABCG2 block,WT yeast gro inh,Lmaj promast
O=C(NCc1cccnc1)c1ccc(-c2ccc(Cl)cc2)o1,.,.,.,.,.
CCCCN(C)C(=O)C1CCN(C/C(C)=C/c2ccccc2)CC1,.,.,.,.,.
Cc1noc(C)c1COC(=O)c1cnc(Cl)c(Cl)c1,.,.,.,.,.
COc1ccccc1/C=C(/C(=O)OCC(=O)NCc1ccccc1)c1ccccc1,10,.,.,.,62
CC(C)Sc1ncc(S(=O)(=O)c2ccccc2)c(=O)[nH]1,.,.,.,.,.
O=C(CN1C(=O)CC(c2ccccc2)S(=O)(=O)c2ccccc21)N1CCCCC1 (stereo not drawn),.,.,.,.,.
CN(Cc1ccno1)Cc1cn(Cc2ccccc2)nc1-c1ccc2c(c1)OCO2,.,.,.,/,.
COc1ccccc1N1CC(O)=C(c2nc3ccccc3c(=O)[nH]2)C1=N,.,.,.,.,99
CCOc1cc(/C=N\Nc2nc(Nc3ccccc3)nc(N3CCOCC3)n2)ccc1OC(=O)c1ccco1,.,.,.,.,88
O=C(CCCN1C(=O)c2cccc3cccc(c23)C1=O)N1CCN(c2ccc(F)cc2)CC1,.,.,.,.,58.4
COc1ccc(C(C(=O)NC2CCCC2)N(C(=O)c2snc(-c3ccc(F)cc3)c2N)c2ccc(F)cc2)cc1 (stereo not drawn),.,.,.,.,71.0
Cc1cccc(CN(CC(=O)N/N=C/c2cccs2)S(=O)(=O)c2ccc(Cl)cc2)c1,.,.,.,.,93
COc1ccc(NC(=O)c2cc3c(Cl)nc4ccccc4c3s2)c(OC)c1,.,.,.,.,.
Cc1ccc(S(=O)(=O)N(C)c2cc(S(=O)(=O)N3CCC(C)CC3)c(C)cc2C)cc1,.,.,.,.,77
Fc1ccc(-c2noc(C3CCN(Cc4cccnc4)CC3)n2)cc1,.,.,.,.,94.0
O=C1C(Cl)=C(NC2CCCCC2)C(=O)N1Cc1ccccc1,.,.,.,70,.
CC(Nc1ccccc1)c1cc(Cl)ccc1O (stereo not drawn),.,.,.,.,96
S=C(Nc1ccc(Nc2ccccc2)cc1)NC1CCCCCC1,.,.,.,80.5,.
CCOc1ccc(C(c2c(NC(=O)c3ccccc3)sc(C)c2C)N2CCN(CCO)CC2)cc1 (stereo not drawn),.,.,.,67.7,.
O=C(Nc1ccc2c(c1)OCO2)N1CCN(S(=O)(=O)c2ccc(Cl)cc2)CC1,.,.,.,.,.
O=[N+]([O-])c1ccc(Oc2cccc3cccnc23)c([N+](=O)[O-])c1,.,.,.,62.6,.
Cn1c(-c2ccc3c(c2)OCO3)cnc1NCc1cccc(O)c1,.,.,.,.,63
CCC(C)Nc1nnnc2c1sc1nc3c(cc12)COC(C)(C)C3 (stereo not drawn),.,.,.,.,50.1
COc1ccc(C(=O)NCC(O)COc2ccc(C(C)(C)C)cc2)cc1[N+](=O)[O-] (stereo not drawn),.,.,.,.,.
COC(=O)c1c(S(C)(=O)=O)nc(-c2ccccc2)[nH]c1=O,.,.,.,.,.
SMILES,RAM inhibit,ABCB1 inh,ABCG2 block,WT yeast gro inh,Lmaj promast
COc1cc(OC)c(C(=O)CCC(=O)O)cc1OC,.,.,.,.,71
COc1c(F)c(F)c(C(=O)Nc2ccccc2N2CCN(C(=O)C(C)C)CC2)c(F)c1F,.,.,.,.,51
CCOc1cc(/C=C/c2ccc3cccc([N+](=O)[O-])c3n2)ccc1OCC(=O)N(C)C,.,.,.,.,.
C(=N\NC1=Nc2cccc3cccc1c23)/c1ccccc1,.,.,.,.,.
C=C(C)c1cccc(C(C)(C)NC(=O)N2CCCC(C)C2)c1 (stereo not drawn),.,.,.,.,.
CCN(C(=S)Nc1ccc(C(C)=O)cc1)C1CCCCC1,.,.,.,.,.
CC(C)C(NS(=O)(=O)c1c(Cl)cccc1Cl)C(=O)OCC(=O)c1c[nH]c2ccccc12 (stereo not drawn),.,.,.,.,.
CCCn1ncc(CN2CCC(N3CCC(C(=O)N4CCOCC4)CC3)CC2)c1C,.,.,.,.,.
